The record followed here is ChEMBL document CHEMBL1137984, “Structure-activity relationship of heterobase-modified 2'-C-methyl ribonucleosides as inhibitors of hepatitis C virus RNA replication” (J Med Chem, 2004).

Data set [1] in a line: Clearance in rats when administered at a dose of 1 mg/kg i.v. and […] p.o. The data set is classed as ADME, organism-based. Further details: dose 1 mg/kg. The note with it: rat, in vivo, iv. The gist of the method: (§1)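 Male CRL rats; single intravenous dose of 1.0 mg/kg (N = 2) and oral dose at […] (N = 3). Plasma sampled and analysed by a method described earlier; clearance, half-life, Cmax, Tmax and %F derived from plasma levels.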

Data set [2] in a line: Oral bioavailability in rat. The data set is classed as ADME, organism-based. The note with it: in vivo. The procedure, abridged: as §1
Data set [3] can be described thus: Half-life in rats. The data set is classed as ADME. The note with it: rat, in vivo. The procedure, abridged: as §1
The subject of data set [4] is Nucleic Acid. Description: Inhibition of HCV RNA replication in a subgenomic bicistronic replicon assay in HB-1 cells. The data set is classed as functional, cell-based, Hepacivirus hominis. The note with it: Hepatitis C virus, HB1. The gist of the method: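 Subgenomic bicistronic HCV replicon in HB-1 cells; viral RNA quantified by in situ RNase protection assay after 24 h of nucleoside treatment. EC50 averaged over at least two independent potency determinations. Nucleosides purified by preparative RP-HPLC, purity generally >98%.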
(A replicon is a self-replicating genome or part of one, used to study replication in cells.)

Data set [5] is described as follows: Tmax value in rats. The data set is classed as ADME. The note with it: rat, in vivo. The procedure, abridged: as §1
The nature of data set [6]: Cytotoxicity against HB-1 cells in an MTS-based assay. The data set is classed as functional. The note with it: HB1. On the technique in general: Tetrazolium dyes change colour on reduction, which living cells bring about.
The nature of data set [7]: Cmax value in rats. The data set is classed as ADME, organism-based. The note with it: rat, in vivo. The gist of the method: as §1
In data set [8] the test system is Hepatitis C virus. Briefly: Compound was tested for the inhibition of HCV NS5B-mediated RNA synthesis. The data set is classed as functional, Hepacivirus hominis. The gist of the method: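 Enzymatic activity of HCV NS5B Δ21 measured with nucleoside 5'-triphosphates as inhibitors, by an earlier protocol. Triphosphates purified by anion exchange, desalted by RP-HPLC, >90% pure, identity confirmed by MS. IC50 averaged over at least three separate determinations.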

A word on the bioavailability: it is dose-corrected exposure relative to a reference, in per cent. Read a low bioavailability as little systemic uptake. A word on the half-life: it is how long it takes for the measured level to halve. Read a high half-life as slow decline. One may read the EC50 as the concentration at which the effect is half-maximal. By Tmax is commonly meant the time at which the peak concentration occurs. By CC50 is commonly meant the concentration at which the toxic effect on the cells reaches its halfway point. Low readings indicate harm at low concentration, high ones better tolerance by the cells. In general, Cmax refers to the maximum level reached in the sampled fluid or tissue. As to `C[C@@]1(O)[C@H](O)[C@@H](CO)O[C@H]1n1cc(F)c2c(N)ncnc21`, in data set [1], the Clearance came to 44 mL/min/kg. In data set [2], this compound showed a bioavailability of 51%. The compound also had a half-life in data set [3] of 306 min. Besides, it took 0.07 µM to reach a half-maximal effect in data set [4] (EC50). Also, in data set [5], the time to peak (Tmax) came out at 30 min. For the same compound, the CC50 in data set [6] is > 100 µM. This compound also came in with a Cmax in data set [7] of 600 nM.
With `C[C@@]1(O)[C@H](O)[C@@H](CO)O[C@H]1n1cc(Cl)c2c(O)nc(N)nc21`, the EC50 in data set [4] is > 100 µM. Moreover, in data set [6], the cytotoxic concentration (CC50) is > 100 µM.
In the case of `C[C@@]1(O)[C@H](O)[C@@H](CO)O[C@H]1n1ccc2c(N)nccc21`, the EC50 in data set [4] was > 100 µM. Also, the CC50 in data set [6] was > 100 µM.
On to `C[C@@]1(O)[C@H](O)[C@@H](CO)O[C@H]1n1ccc2c(N)nc(N)nc21`, for which, in data set [4], a half-maximal response (EC50) required 100 µM. Moreover, the CC50 in data set [6] is > 100 µM.
The like results for `C[C@@]1(O)[C@H](O)[C@@H](CO)O[C@H]1n1cc(Cl)c2c(N)ncnc21` were, in that order, 0.13 µM and ~50 µM.
In data set [4], `C[C@@]1(O)[C@H](O)[C@@H](CO)O[C@H]1n1cc(Br)c2c(N)ncnc21` showed an EC50 of 0.24 µM. The CC50 in data set [6] was found to be 40 µM.
The like results for `C[C@@]1(O)[C@H](O)[C@@H](CO)O[C@H]1n1ccc2c(O)nc(N)nc21` were, in that order, > 100 µM and > 100 µM.
The like results for `C[C@@]1(O)[C@H](O)[C@@H](CO)O[C@H]1n1cc(C(=O)O)c2c(N)ncnc21` were, in that order, 70 µM and > 100 µM.
In data set [4], `C[C@]1(O)C(n2cc(C#N)c3c(N)ncnc32)O[C@H](CO)[C@H]1O` (stereo partly drawn) displayed an EC50 of 3.1 µM. The CC50 in data set [6] is ~50 µM.
For `C[C@]1(O)C(n2cc(C(N)=O)c3c(N)ncnc32)O[C@H](CO)[C@H]1O` (stereo partly drawn), in that order: 0.08 µM and ~33 µM.
The like results for `C[C@@]1(O)[C@H](O)[C@@H](CO)O[C@H]1n1ncc2c(N)ncnc21` were, in that order, > 100 µM and > 100 µM.
Compound `Cc1cn([C@@H]2O[C@H](CO)[C@@H](O)[C@@]2(C)O)c2ncnc(N)c12` displayed an EC50 in data set [4] of 34 µM. In data set [6], the CC50 was > 100 µM.
For `C[C@@]1(O)[C@H](O)[C@@H](CO)O[C@H]1n1ccc2c(N)nc(F)nc21`, in that order: 100 µM and > 100 µM.
One may read the IC50 as the concentration at which inhibition is half-maximal. Turning to `C[C@@]1(O)[C@H](O)[C@@H](CO)O[C@H]1n1cnc2c(N)ncnc21`, the Clearance in data set [1] was > 200 mL/min/kg. Besides, in data set [2], the bioavailability was determined as 0%. The compound also registered an IC50 in data set [8] of 1.9 µM. This compound also had a half-life in data set [3] of 18 min. In data set [4], the 50% effective concentration (EC50) turned out to be 0.26 µM. The CC50 in data set [6] was > 100 µM.
In data set [2], `C[C@@]1(O)[C@H](O)[C@@H](CO)O[C@H]1n1cnc2c(=O)[nH]c(N)nc21` [2'-B-METHYL-GUANOSINE] showed a bioavailability of 85%. The compound also registered an IC50 in data set [8] of 0.13 µM. Moreover, the midpoint of the response in data set [4], the EC50, lay at 3.5 µM. Moreover, in data set [6], the CC50 is > 100 µM.
Take `C[C@@]1(O)[C@H](O)[C@@H](CO)O[C@H]1n1ccc2c(N)ncnc21` [BETA-2'-C-METHYL-7-DEAZA-ADENOSINE]: the concentration giving a half-maximal response (EC50) in data set [4] worked out at 0.25 µM. Also, the CC50 in data set [6] is > 100 µM.
